Shown are actives, neighbours in structure and some others; about 0.81% of the full set was active somewhere.
TNAP act hi DEA – TNAP activators at high phosphate acceptor level, primary screen, biochemical, luminescence, uHTS. Alkaline phosphatase, tissue-nonspecific isozyme (Homo sapiens), P05186. activation factor at 20 µM. purified TNAP, CDP-star luminescence, 1 M DEA, 30 min; stronger effect = higher value; 0 = EDTA background, 1 = DMSO-only activity. 200,000 tested, under 10 active;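 active means activation factor at least 2 at 20 µM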
Target sequence (P05186 whole entry, looked up): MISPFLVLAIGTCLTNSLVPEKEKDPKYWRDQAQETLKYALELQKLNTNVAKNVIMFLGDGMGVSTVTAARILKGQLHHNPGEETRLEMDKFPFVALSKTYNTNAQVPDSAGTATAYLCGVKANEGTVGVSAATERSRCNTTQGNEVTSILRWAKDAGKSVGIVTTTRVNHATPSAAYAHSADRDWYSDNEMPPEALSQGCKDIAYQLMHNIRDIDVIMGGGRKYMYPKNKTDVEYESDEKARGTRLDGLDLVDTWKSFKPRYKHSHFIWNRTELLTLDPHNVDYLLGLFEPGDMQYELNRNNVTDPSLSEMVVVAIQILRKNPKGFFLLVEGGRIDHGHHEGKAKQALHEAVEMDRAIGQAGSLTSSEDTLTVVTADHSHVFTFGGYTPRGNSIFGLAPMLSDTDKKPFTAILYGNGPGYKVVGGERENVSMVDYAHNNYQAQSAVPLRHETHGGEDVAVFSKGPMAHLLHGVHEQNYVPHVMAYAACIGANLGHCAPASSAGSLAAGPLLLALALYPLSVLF
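system = human TNAP | amount = enzyme diluted 1/800 final | reagent = 100 µM CDP-star substrate | signal = luminescent substrate turnover signal | dosing = one dose, 20 µM | benchmarks = EDTA negative control, DMSO positive control | measure = activation factor | timing = 30 min reaction, room temperature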
TNAP inh no acc – human TNAP enzyme inhibitors, primary screen, biochemical, luminescent, no phosphate acceptor, uHTS | 200,000 compounds, 0.26% hits | purified TNAP, CDP-star luminescence, 30 min | Alkaline phosphatase, tissue-nonspecific isozyme (Homo sapiens), P05186 | inhibition, % at 20 µM;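 active means tissue-nonspecific alkaline phosphatase inhibition above about 50% at 20 µM in the single-dose screen, limit read from the data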;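 further: 0% = DMSO negative control and 100% = EDTA positive control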
TNAP inh hiacc – human TNAP enzyme inhibitors, primary screen, biochemical, luminescent, high phosphate acceptor level, uHTS; Alkaline phosphatase, tissue-nonspecific isozyme (Homo sapiens), P05186; purified TNAP, CDP-star luminescence, 1 M DEA; inhibition, % at 20 µM; 200,000 compounds, 0.03% hits;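 active means over 50% inhibition of tissue-nonspecific alkaline phosphatase at 20 µM in the single-dose screen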;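 further: plate controls were DMSO wells for no effect and EDTA-quenched wells as full inhibition for full effect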
sdo1 growth – growth rescue of sdo1-depleted yeast, primary screen, S. cerevisiae, bone marrow failure model | AID 817, 2007 | S. cerevisiae sdo1-depleted JHY4D growth rescue, OD600 30 h; stronger effect = higher value; pdr5 snq2 efflux-pump mutant strain | z-score at 10 µM | 140,000 compounds, 0.21% hits;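 active means z-score above 3 at both the 24 hr and the 30 hr optical density reads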;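 further: z-score against mean and SD of all compound wells on the same plate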
TNF necrop inh – inhibitors of TNF-alpha triggered necroptosis, primary screen, cell-based, Jurkat FADD-/-, single concentration; AID 463075, 2010; Jurkat FADD-/- TNF necroptosis rescue, ATP luminescence, 24 h; 0 = TNF only, 100 = no-TNF cells; activation (protection from cell death), % at 10 µM; 220,000 compounds, 0.068% hits;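 active means activation, meaning protection from cell death, of at least 50% relative to plate controls; inactive means activation below 50%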;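 further: necroptosis triggered by 40 ng/mL TNF-alpha added together with compound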
L929 necroptosis – inhibitors of zVAD-triggered necroptosis, primary screen, L929 cells; AID 1377, 2008; L929 zVAD necroptosis rescue, ATP luminescence, 24 h; with zVAD 60 µM; viability rescue, % at 10 µM; 220,000 compounds, 0.38% hits;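 active means activation, scaled between plate controls, above about 75%, limit read from the data; inactive means activation under that limit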;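 further: 0% = zVAD with DMSO and 100% = DMSO alone without zVAD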
An asterisk follows results filed as active; x = no result shown.

SMILES	TNAP act hi DEA	TNAP inh no acc	TNAP inh hiacc	sdo1 growth	TNF necrop inh	L929 necroptosis
CC1CCCN(C(C(=O)NC2CCCCC2)c2cc3c(cc2[N+](=O)[O-])OCO3)C1 (stereo unspecified)	1	-21	0	-0.97	0	-1
Cc1ccc(-n2[nH]c(C)c(/C=N/NC(=O)c3ccc([N+](=O)[O-])cc3)c2=O)c(C)c1	1	-1	4	x	-1	2
CCOC(=O)c1n[nH]c2ccccc12	1	58*	-2	0.27	-1	4
NC(Cc1ccccc1)C(O)(c1ccccc1)c1ccccc1 (stereo unspecified)	1	-8	-4	x	4	0
Nc1nc(CSc2ncccn2)nc(Nc2ccccc2)n1	1	-1	0	0.63	1	1
COCCCNC(=O)c1c(N)n(-c2ccc3c(c2)OCO3)c2nc3ccccc3nc12	1	-11	-1	-1.3	-3	84*
CC(C)Cn1c(-c2ccccc2F)n[nH]c1=S	1.1	52*	-10	0.34	0	2
CCCCCCCCCOC(=O)C[n+]1csc(CCO)c1C	1	61*	-1	-1.1	-6	0
O=C(CSc1ccc2ccccc2c1)NCCc1ccc(O)c(O)c1	1	54*	-2	x	-10	51
Nc1nc(CSc2n[nH]c(-c3ccccc3)n2)nc(Nc2ccccc2)n1	1	90*	3	-0.6	-7	0
CN(c1ccccc1)S(=O)(=O)c1cccc(C(=O)NCCc2ccc(O)c(O)c2)c1	0.9	51*	13	x	-3	42
CCOC(=O)C1=C(C)NC(C)=C(C(=O)OCC)C1C(=O)OCC(=O)N1CCc2ccccc2C1	1	-2	3	0.24	-4	0
CCc1ccc(S(=O)(=O)NCc2csc(-c3ccccc3)n2)s1	1	-16	-4	-0.77	0	0
O=C(CSc1n[nH]c(-c2ccccc2)n1)Nc1ccc(Br)cn1	1	57*	2	-1.2	3	2
Cc1n[nH]c(C)c1S(=O)(=O)N1CCOCC1	1	57*	2	0.72	1	0
CC(C)CC(=O)OC1C(N2CCOCC2)c2c(ccc(/C=C/C(=O)N3CCOCC3)c2O)OC1(C)C (stereo unspecified)	1	-16	-2	0.32	1	0
CCn1c(SCC(=O)c2ccc3c(c2)Cc2ccccc2-3)nnc1-c1ccc(N)cc1	1	6	-5	-1.7	-2	0
Cc1cc(NC(=O)COC(=O)c2cccc(O)c2)no1	1	52*	-1	x	0	18
Cc1c(CCO)sc[n+]1CC(=O)OCCC12CC3CC(CC(C3)C1)C2	1	62*	4	-0.07	-3	1
NC(=O)COc1ncn(-c2ccccc2)n1	1	-18	-3	0.56	1	1
O=C(O)c1cc(-c2ccccc2Cl)n[nH]1	0.9	96*	10	0.38	0	1
COc1ccc(N2CCN(c3nc(-c4cccs4)nc4ccccc34)CC2)cc1	1	0	2	x	-1	0
Cn1c(=O)cc(OCCCC(=O)Nc2ccccn2)c2ccccc21	1.1	-14	-6	0.72	6	89*
Cc1ccc(C(=O)n2nc(-n3cccc3)c3c(C)cc(C)nc32)cc1	1	58*	0	x	1	2
CC1CN(C(=O)COC(=O)c2nn(-c3ccccc3)c(=O)c3ccccc23)CC(C)O1 (stereo unspecified)	1	-11	-3	x	0	52
O=C(/C=C/c1c(Cl)cccc1Cl)n1cccn1	1	-7	1	-0.97	-3	0
O=C1N=c2ccccc2=C1c1sc(Nc2ccc(O)cc2)nc1O	0.6	82*	44	x	0	66
CSCCn1c(C(C)(C)C)cc(C(=O)O)c1C	x	x	x	x	0	0
Cc1c(Br)c(=O)oc2c(Br)c(O)c(O)cc12	1	50*	2	-0.34	7	1
